# Assay results published in ChEMBL document CHEMBL1142136, “Contribution of target gene mutations and efflux to decreased susceptibility of Salmonella enterica serovar typhimurium to fluoroquinolones and other antimicrobials” (2007).
# Tests used:
# Assay type in all cases: functional, Salmonella enterica subsp. enterica serovar Typhimurium
# Salmonella typhimurium [1] = assay: Antimicrobial activity against Salmonella enterica serovar Typhimurium CS9 acrAB::Kan with GyrA S83F, D87N, ParC S80I mutation
# How it was run: (§1)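 MICs measured by broth microdilution on the Sensititre automated system and interpreted by CLSI broth microdilution standards. Ciprofloxacin was also tested by agar dilution, widening the range to 0.0075–128 μg/ml. Quality control strains were E. coli ATCC 25922 and 35218, E. faecalis ATCC 29212, S. aureus ATCC 29213 and P. aeruginosa ATCC 27853.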
# Salmonella typhimurium [2] = assay: Antimicrobial activity against Salmonella enterica serovar Typhimurium CHS14 tolC::Kan with GyrA D87G mutant; how it was run: as §1
# Salmonella typhimurium [3] = assay: Antimicrobial activity against Salmonella enterica serovar Typhimurium CS9 with GyrA S83F, D87N, ParC S80I mutation; how it was run: as §1
# Salmonella typhimurium [4] = assay: Antimicrobial activity against Salmonella enterica serovar Typhimurium S21-4 tolC::Kan with GyrA S83F, ParC S80I mutation; how it was run: as §1
# Salmonella typhimurium [5] = assay: Antimicrobial activity against Salmonella enterica serovar Typhimurium S21-4 with GyrA S83F, ParC S80I mutation; how it was run: as §1
# Salmonella typhimurium [6] = assay: Antimicrobial activity against Salmonella enterica serovar Typhimurium S21-1 gyrA+; how it was run: as §1
# Salmonella typhimurium [7] = assay: Antimicrobial activity against Salmonella enterica serovar Typhimurium CS1 tolC::Kan with GyrA S83F, D87N, ParC S80I mutation; how it was run: as §1
# Salmonella typhimurium [8] = assay: Antimicrobial activity against Salmonella enterica serovar Typhimurium S21-2 with GyrA S83F, ParC S80I mutation; how it was run: as §1
# Salmonella typhimurium [9] = assay: Antimicrobial activity against Salmonella enterica serovar Typhimurium CS3 gyrA+ with GyrA S83F, D87N, ParC S80I mutation; how it was run: as §1
# Salmonella typhimurium [10] = assay: Antimicrobial activity against Salmonella enterica serovar Typhimurium S21-1 GyrA S83F mutant; how it was run: as §1
# Salmonella typhimurium [11] = assay: Antimicrobial activity against Salmonella enterica serovar Typhimurium CHS18 gyrA+ with GyrA S38F mutation; how it was run: as §1
# Salmonella typhimurium [12] = assay: Antimicrobial activity against Salmonella enterica serovar Typhimurium CS9 gyrA+ with GyrA S83F, D87N, ParC S80I mutation; how it was run: as §1
# Salmonella typhimurium [13] = assay: Antimicrobial activity against Salmonella enterica serovar Typhimurium S21-2 gyrA+ with ParC S80I mutation; how it was run: as §1
# Salmonella typhimurium [14] = assay: Antimicrobial activity against Salmonella enterica serovar Typhimurium CHS38 acrAB::Kan with GyrA D87G mutation; how it was run: as §1
# Salmonella typhimurium [15] = assay: Antimicrobial activity against Salmonella enterica serovar Typhimurium CS1 gyrA+ with GyrA S83F, D87N, ParC S80I mutation; how it was run: as §1
# Salmonella typhimurium [16] = assay: Antimicrobial activity against Salmonella enterica serovar Typhimurium CHS38 tolC::Kan with GyrA D87G mutation; how it was run: as §1
# Salmonella typhimurium [17] = assay: Antimicrobial activity against Salmonella enterica serovar Typhimurium S21-3 tolC::Kan with GyrA S83F, ParC S80I mutation; how it was run: as §1
# Salmonella typhimurium [18] = assay: Antimicrobial activity against Salmonella enterica serovar Typhimurium S21; how it was run: as §1
# Salmonella typhimurium [19] = assay: Antimicrobial activity against Salmonella enterica serovar Typhimurium S21-3 gyrA+ with ParC S80I mutation; how it was run: as §1
# Salmonella typhimurium [20] = assay: Antimicrobial activity against Salmonella enterica serovar Typhimurium CS1 acrAB::Kan with GyrA S83F, D87N, ParC S80I mutation; how it was run: as §1
# Salmonella typhimurium [21] = assay: Antimicrobial activity against Salmonella enterica serovar Typhimurium S21-2 acrAB::Kan with GyrA S83F, ParC S80I mutation; how it was run: as §1
# Salmonella typhimurium [22] = assay: Antimicrobial activity against Salmonella enterica serovar Typhimurium S21-3 with GyrA S83F, ParC S80I mutation; how it was run: as §1
# Salmonella typhimurium [23] = assay: Antimicrobial activity against Salmonella enterica serovar Typhimurium CS9 tolC::Kan with GyrA S83F, D87N, ParC S80I mutation; how it was run: as §1
# Salmonella typhimurium [24] = assay: Antimicrobial activity against Salmonella enterica serovar Typhimurium GyrA S21-1 acrAB::Kan with GyrA S83F mutation; how it was run: as §1
# Salmonella typhimurium [25] = assay: Antimicrobial activity against Salmonella enterica serovar Typhimurium CS3 acrAB::Kan with GyrA S83F, D87N, ParC S80I mutation; how it was run: as §1
# Salmonella typhimurium [26] = assay: Antimicrobial activity against Salmonella enterica serovar Typhimurium CHS18 tolC::Kan with GyrA S38F mutation; how it was run: as §1
# Salmonella typhimurium [27] = assay: Antimicrobial activity against Salmonella enterica serovar Typhimurium S21-4 gyrA+ with ParC S80I mutation; how it was run: as §1
# Salmonella typhimurium [28] = assay: Antimicrobial activity against Salmonella enterica serovar Typhimurium S21 tolC::Kan
# How it was run: (§2)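 MICs by automated broth microdilution panels, interpreted to CLSI broth microdilution standards. Ciprofloxacin additionally tested by agar dilution across 0.0075 to 128 μg/ml. Quality control strains: E. coli ATCC 25922 and 35218, Enterococcus faecalis ATCC 29212, S. aureus ATCC 29213, P. aeruginosa ATCC 27853. Test strains are kanamycin-marked deletion mutants of ground-beef isolate S21.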
# Salmonella typhimurium [29] = assay: Antimicrobial activity against Salmonella enterica serovar Typhimurium CHS18 acrAB::Kan with GyrA S38F mutation; how it was run: as §1
# Salmonella typhimurium [30] = assay: Antimicrobial activity against Salmonella enterica serovar Typhimurium S21-1 tolC::Kan with GyrA S83F mutation; how it was run: as §1
# Salmonella typhimurium [31] = assay: Antimicrobial activity against Salmonella enterica serovar Typhimurium CHS18 with GyrA S38F mutation; how it was run: as §1
# Salmonella typhimurium [32] = assay: Antimicrobial activity against Salmonella enterica serovar Typhimurium CHS14 acrAB::Kan with GyrA D87G mutation; how it was run: as §1
# Salmonella typhimurium [33] = assay: Antimicrobial activity against Salmonella enterica serovar Typhimurium S21-3 acrAB::Kan with GyrA S83F, ParC S80I mutation; how it was run: as §1
# Salmonella typhimurium [34] = assay: Antimicrobial activity against Salmonella enterica serovar Typhimurium CS3 with GyrA S83F, D87N, ParC S80I mutation; how it was run: as §1
# Salmonella typhimurium [35] = assay: Antimicrobial activity against Salmonella enterica serovar Typhimurium CHS38 gyrA+ with GyrA D87G mutation; how it was run: as §1
# Salmonella typhimurium [36] = assay: Antimicrobial activity against Salmonella enterica serovar Typhimurium CHS14 with GyrA D87G mutation; how it was run: as §1
# Salmonella typhimurium [37] = assay: Antimicrobial activity against Salmonella enterica serovar Typhimurium CHS14 gyrA+ with GyrA D87G mutation; how it was run: as §1
# Salmonella typhimurium [38] = assay: Antimicrobial activity against Salmonella enterica serovar Typhimurium CS3 tolC::Kan with GyrA S83F, D87N, parC S80I mutation; how it was run: as §1
# Salmonella typhimurium [39] = assay: Antimicrobial activity against Salmonella enterica serovar Typhimurium CS1 with GyrA S83F, D87N, ParC S80I mutation; how it was run: as §1
# Salmonella typhimurium [40] = assay: Antimicrobial activity against Salmonella enterica serovar Typhimurium S21-4 acrAB::Kan with GyrA S83F, ParC S80I mutation; how it was run: as §1
# Salmonella typhimurium [41] = assay: Antimicrobial activity against Salmonella enterica serovar Typhimurium CHS38 with GyrA D87G mutation; how it was run: as §1
# Salmonella typhimurium [42] = assay: Antimicrobial activity against Salmonella enterica serovar Typhimurium S21-2 tolC::Kan with GyrA S83F, ParC S80I mutation; how it was run: as §1
# Salmonella typhimurium [43] = assay: Antimicrobial activity against Salmonella enterica serovar Typhimurium S21 gyrA+; how it was run: as §1
# Salmonella typhimurium [44] = assay: Antimicrobial activity against Salmonella enterica serovar Typhimurium S21 acrAB::Kan; how it was run: as §2
smiles,measurement,setting,value
O=C(O)c1cn(-c2ccc(F)cc2)c2cc(N3CCNCC3)c(F)cc2c1=O [SARAFLOXACIN],MIC,Salmonella typhimurium [1],4 µg/mL
same,MIC,Salmonella typhimurium [2],< 0.015 µg/mL
same,MIC,Salmonella typhimurium [3],> 16 µg/mL
same,MIC,Salmonella typhimurium [4],0.5 µg/mL
same,MIC,Salmonella typhimurium [5],> 16 µg/mL
same,MIC,Salmonella typhimurium [6],0.03 µg/mL
same,MIC,Salmonella typhimurium [7],4 µg/mL
same,MIC,Salmonella typhimurium [8],8 µg/mL
same,MIC,Salmonella typhimurium [9],0.06 µg/mL
same,MIC,Salmonella typhimurium [10],1 µg/mL
same,MIC,Salmonella typhimurium [11],0.06 µg/mL
same,MIC,Salmonella typhimurium [12],0.03 µg/mL
same,MIC,Salmonella typhimurium [13],0.25 µg/mL
same,MIC,Salmonella typhimurium [14],0.03 µg/mL
same,MIC,Salmonella typhimurium [15],0.06 µg/mL
same,MIC,Salmonella typhimurium [16],< 0.015 µg/mL
same,MIC,Salmonella typhimurium [17],0.5 µg/mL
same,MIC,Salmonella typhimurium [18],0.03 µg/mL
same,MIC,Salmonella typhimurium [19],1 µg/mL
same,MIC,Salmonella typhimurium [20],4 µg/mL
same,MIC,Salmonella typhimurium [21],0.5 µg/mL
same,MIC,Salmonella typhimurium [22],> 16 µg/mL
same,MIC,Salmonella typhimurium [23],4 µg/mL
same,MIC,Salmonella typhimurium [24],0.12 µg/mL
same,MIC,Salmonella typhimurium [25],4 µg/mL
same,MIC,Salmonella typhimurium [26],0.03 µg/mL
same,MIC,Salmonella typhimurium [27],2 µg/mL
same,MIC,Salmonella typhimurium [28],< 0.015 µg/mL
same,MIC,Salmonella typhimurium [29],0.03 µg/mL
same,MIC,Salmonella typhimurium [30],0.12 µg/mL
same,MIC,Salmonella typhimurium [31],0.25 µg/mL
same,MIC,Salmonella typhimurium [32],< 0.015 µg/mL
same,MIC,Salmonella typhimurium [33],0.5 µg/mL
same,MIC,Salmonella typhimurium [34],16 µg/mL
same,MIC,Salmonella typhimurium [35],< 0.015 µg/mL
same,MIC,Salmonella typhimurium [36],0.25 µg/mL
same,MIC,Salmonella typhimurium [37],0.03 µg/mL
same,MIC,Salmonella typhimurium [38],4 µg/mL
same,MIC,Salmonella typhimurium [39],16 µg/mL
same,MIC,Salmonella typhimurium [40],0.5 µg/mL
same,MIC,Salmonella typhimurium [41],0.12 µg/mL
same,MIC,Salmonella typhimurium [42],0.5 µg/mL
same,MIC,Salmonella typhimurium [43],0.03 µg/mL
same,MIC,Salmonella typhimurium [44],< 0.015 µg/mL
